# Sampled rows, rich in hits. Any-hit rate of the full collection: about 1.5%.
# NR2E3 ag-1 – inhibitors of NR2E3-RetCOR corepressor binding, primary screen, NR2E3 agonist project, biochemical, TR-FRET, GST-NR2E3, biotin-RetCOR | 0.12% of 320,000 active | inhibition of corepressor binding, % at 4.78 µM | 1536-well;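 active = percent inhibition above the cutoff of mean plus 3 SD of all tested compounds, set per screening campaign, cut at about 20% in these data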;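 also: 0% = DMSO wells and 100% = biotin wells as full block of FRET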
#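 Material – GST-tagged NR2E3 plus biotinylated RetCOR corepressor · Quantity – NR2E3 fusion 1.35 nM · Times – 5 h incubation at 4 °C · Medium – pH 7.5 Tris-based buffer · Technique – TR-FRET, Eu(K)-anti-GST donor, streptavidin-D2 acceptor, ex 340, em 617/671 nm · Benchmarks – high control biotin, low control 0.6% DMSO · Format – 1536-well plates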
# Jurkat NFkB inh – inhibitors of induced NF-kB luciferase reporter, primary screen, TCR NF-kB activation inhibitor project, cell-based, luminescence, uHTS; Jurkat, PMA/ionomycin-induced NF-kB luciferase reporter; inhibition, % at 4 µM; 0.53% of 330,000 active; AID 435003, 2010; in the data active = inhibition above about 50%
# GASC-1 inh – inhibitors of GASC-1 histone demethylase, primary screen, biochemical, fluorescence, DELFIA europium; GST-JMJD2C(1-420) H3K9me3 demethylation; inhibition, % at 2.35 µM; Lysine-specific demethylase 4C (Homo sapiens), Q9H3R0; 0.069% of 330,000 active;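 active = more than half of a compound's replicate wells show inhibition beyond 50%, single wells judged on their own value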;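 also: signal counts dimethyl H3K9 product captured on neutravidin plate; 0% = median of DMSO wells and 100% = 0.3 times that DMSO median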
# Target sequence (Q9H3R0 1-420 limits assumed): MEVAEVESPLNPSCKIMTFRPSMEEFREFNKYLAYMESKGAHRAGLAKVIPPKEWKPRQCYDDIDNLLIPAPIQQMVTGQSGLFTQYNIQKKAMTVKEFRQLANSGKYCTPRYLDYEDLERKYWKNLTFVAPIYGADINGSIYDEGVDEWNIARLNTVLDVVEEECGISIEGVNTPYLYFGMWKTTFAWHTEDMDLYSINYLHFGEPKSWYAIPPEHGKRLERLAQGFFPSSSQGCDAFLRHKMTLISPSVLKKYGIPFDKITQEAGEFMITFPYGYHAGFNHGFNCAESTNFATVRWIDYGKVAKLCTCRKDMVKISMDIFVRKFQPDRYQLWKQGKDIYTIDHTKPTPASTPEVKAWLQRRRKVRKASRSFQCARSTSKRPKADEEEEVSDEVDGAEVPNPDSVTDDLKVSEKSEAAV
# NR2E3 ag-2 – NR2E3 agonists in two-hybrid cells, primary screen, cell-based, luminescence, CHO-S, Gal4-NCOR/VP16-NR2E3 | Photoreceptor-specific nuclear receptor (Homo sapiens), Q9Y5X4 | luciferase | inhibition of corepressor binding, % at 3.98 µM | 0.35% of 360,000 active | AID 602229, 2012;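 active = inhibition above the mean of all tested compounds plus 3 SD, cut at about 70% in these data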;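 also: 0% = DMSO with NR2E3 transfected cells and 100% = cells lacking NR2E3 construct; higher means lower luciferase signal from less NR2E3 corepressor binding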
# 697 NFkB inh – inhibitors of PMA/ionomycin-induced NF-kB reporter, 697 cells, primary screen, B-cell NF-kB inhibitor project, cell-based, luminescence, uHTS; 697 B-cell NF-kB luciferase reporter, 16 h; 0.33% of 330,000 active; inhibition, % at 4 µM; AID 435022, 2010; in the data active = inhibition above about 35%
# GalR3 antagonist – GalR3 antagonists in HEK293 cells, primary screen, cell-based, fluorescence readout; Galanin receptor type 3 (Homo sapiens), O60755; HEK293 GalR3-CNG cAMP membrane potential fluorescence; galR3 body fused to GalR1 C-terminus; inhibition, % at 3 µM; 0.44% of 360,000 active; AID 651719, 2012;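 active = inhibition above the screen-wide average plus 3 SD, cut at about 13% in these data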;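 also: forskolin and galanin both at EC90 stimulate the cells; cAMP rise reported by CNG channel membrane potential dye signal; 0% = forskolin plus galanin with DMSO and 100% = forskolin alone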
# Target sequence (O60755 1-299 limits assumed): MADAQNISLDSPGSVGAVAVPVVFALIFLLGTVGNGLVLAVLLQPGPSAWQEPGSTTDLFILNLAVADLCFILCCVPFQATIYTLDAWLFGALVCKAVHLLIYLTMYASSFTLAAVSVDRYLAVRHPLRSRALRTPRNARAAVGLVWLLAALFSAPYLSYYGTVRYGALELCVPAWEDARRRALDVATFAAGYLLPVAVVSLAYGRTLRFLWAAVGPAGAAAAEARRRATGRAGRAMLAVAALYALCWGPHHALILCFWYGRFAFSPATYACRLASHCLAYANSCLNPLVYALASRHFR
# NR2E3 ag conf – NR2E3 agonist confirmation in cells, cell-based, luminescence, CHO-S two-hybrid. shares compounds with NR2E3 ag-2. CHO-S mammalian two-hybrid NR2E3-NCOR, luciferase luminescence. inhibition, % at 3.98 µM. 51% of 2,300 active;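 active = average inhibition above a cutoff equal to the mean inhibition of all tested compounds plus one SD, cut at about 70% in these data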;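 also: 0% = DMSO in NR2E3 cells and 100% = DMSO in cells lacking NR2E3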
# VP16 counter – GAL4-VP16 reporter modulators, confirmation, counter-screen for NR2E3 agonist project, cell-based, luminescence, CHO-S, high throughput. 29% of 2,300 active. inhibition, % at 3.98 µM. shares compounds with NR2E3 ag-2. CHO-S GAL4-VP16 luciferase reporter;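 active = mean inhibition above a cutoff equal to the average over all tested compounds plus one standard deviation, cut at about 70% in these data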;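 also: luciferase from a UAS reporter driven by GAL4-VP16 transactivation; 0% = DMSO with VP16-transfected cells and 100% = DMSO with cells lacking VP16; higher means less reporter light so more repression of VP16 activity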
# Numbers without * were called inactive; x = no result shown.
SMILES,NR2E3 ag-1,Jurkat NFkB inh,GASC-1 inh,NR2E3 ag-2,697 NFkB inh,GalR3 antagonist,NR2E3 ag conf,VP16 counter
O=S(=O)(c1cc(C(F)(F)F)ccc1Cl)N1CCN(c2ncnc3ccccc23)CC1,x,34.7,x,98.8*,-33.2,12.1,95.0*,85.8*
Cc1ccc(-c2nc(CSCC(=O)N3CCN(c4ccccn4)CC3)c(C)o2)cc1,-0.4,-2.3,6.2,82.8*,-24.8,9.3,87.3*,76.4*
CCCNC(=S)Nc1cccc(C(F)(F)F)c1,1.5,12.4,-20.5,-4.7,12.3,-2.0,x,x
OCC1OC(n2ccc3c2ncn2ncnc32)C(O)C1O (configuration not stated),x,x,x,57.5,x,-6.8,7.5,12.6
CC(=O)Nc1ccc(NC(=O)CC2Nc3cccc4cccc(c34)NC2=O)cc1 (configuration not stated),-2.5,5.7,6.6,-21.9,31.0,0.2,x,x
CCn1c(SCC(=O)N2CCCC2=O)nnc1-c1cccs1,-1.5,-4.9,3.6,-5.4,12.0,-6.7,x,x
CC1CCC/C(=N\NC(=S)NCc2ccccc2)C1 (configuration not stated),-0.5,0.5,14.7,22.7,2.6,-4.9,x,x
COc1ccc(C(=O)CSc2nc(C(C)(C)C)nc3ccccc23)cc1,4.1,-17.8,-9.7,-17.9,-22.2,-8.0,x,x
Clc1ccc(SCc2cc(N3CCOCC3)nc(-c3ccccn3)n2)cc1,0.4,-2.0,-1.0,94.5*,4.6,-4.6,57.6,42.8
CN1CCCN(Cc2nc(-c3ccc(Cl)cc3)no2)CC1,2.0,-31.6,4.7,-5.9,-10.4,-2.5,x,x
CCc1ccc([C@H]2C(C(=O)O)=C[C@@H](CC3CCCC3)N2S(=O)(=O)c2ccc(C)cc2)cc1,x,1.4,x,57.3,-1.1,-0.3,6.6,2.6
Cc1cccc(Oc2nc(-c3ccccn3)nc3ccccc23)c1,0.5,-15.9,1.4,-36.8,-46.7,-5.7,x,x
COc1cccc(CN(C)C(=O)c2cc(COc3c(F)cccc3F)on2)c1,-7.8,0.0,0.6,-5.6,21.7,0.8,x,x
CCOc1ccc(CCNC(=O)C2CCCN(c3ncnc4c3nc3n4CCCCC3)C2)cc1 (configuration not stated),-1.1,7.9,-9.4,-8.6,-22.4,-5.8,x,x
COc1cccc(C(c2cccc(OC)c2)c2ccccc2C(=O)O)c1,x,x,x,-1.2,x,-4.1,x,x
C/C(=N\NC(=S)NCc1ccccc1)c1cccc(Br)c1,4.1,1.4,-26.7,25.1,1.5,6.7,x,x
O=C(NCC1COc2ccccc2O1)c1cccc(S(=O)(=O)NCc2ccccc2)c1 (configuration not stated),1.6,4.3,-5.0,-6.8,-9.2,-3.0,x,x
COc1ccc(C(=O)Nc2ccc(Cl)c(S(=O)(=O)N3CCOCC3)c2)cc1,x,17.1,8.3,12.7,-6.2,-5.2,x,x
Cc1ccc2nc(-c3cccc(Br)c3)c(Cc3ccccc3)n2c1,x,x,x,-71.4,x,-7.5,x,x
COC(C(=O)Nc1ccnn1C1CCN(Cc2cnn(C(C)C)c2)CC1)c1ccccc1 (configuration not stated),1.6,2.0,2.2,-23.4,8.8,-1.3,x,x
O=C1CCN(S(=O)(=O)c2ccccc2)CCN1CCOCc1cccc(F)c1,-1.9,0.0,-0.4,1.9,-4.6,-3.6,x,x
COc1ccccc1N(C(=O)c1snc(C(N)=O)c1N)C(C(=O)NC1CCCCC1)c1cccc(OC)c1OC (configuration not stated),3.6,-13.7,6.3,-6.9,-7.6,-10.7,x,x
CN(C)c1cc[n+](CC[n+]2ccc(N(C)C)cc2)cc1,1.0,4.3,5.1,9.7,10.3,-3.2,x,x
Cc1ccc(Nc2nc(-c3sc(C)nc3C)cs2)cc1,1.0,28.2,22.1,-101.7,-85.0,-2.1,x,x
O=C(Cc1nn[nH]n1)c1ccccc1O,-0.8,13.8,-0.3,-18.6,19.8,-5.6,x,x
SMILES,NR2E3 ag-1,Jurkat NFkB inh,GASC-1 inh,NR2E3 ag-2,697 NFkB inh,GalR3 antagonist,NR2E3 ag conf,VP16 counter
Cc1cccn2c(=O)c3cc(C(=O)NC4CCCCC4)n(C)c3nc12,-0.5,17.5,-10.8,10.6,-18.5,-1.3,x,x
CCCC(=O)Nc1ccc(C(=O)NNC(=O)c2ccco2)cc1,-0.2,-2.5,-0.4,12.0,6.9,-5.8,x,x
C=CCn1c(O)c(N=NC(=S)Nc2ccccc2F)c2ccccc21,4.3,8.5,5.8,86.2*,-3.1,-8.0,22.8,32.5
Cc1ccc(C(=O)C2C(=O)C3CCC2C3)cc1 (configuration not stated),x,x,x,-70.2,x,-3.2,x,x
CCN=C1NC(c2ccccc2C(F)(F)F)C(C(=O)OC)=C(C)N1Cc1ccc(C(F)(F)F)cc1 (configuration not stated),x,x,x,x,x,-4.0,x,x
O=[N+]([O-])c1ccc(NC(=S)NCCc2ccc(Cl)cc2)cc1,1.3,20.1,0.0,69.1,-4.4,-6.0,96.4*,88.4*
CCc1nc2ccc(C(=O)NCc3cccs3)cn2c1N(CC)Cc1cccc(Br)c1,x,x,x,26.6,x,-6.6,x,x
O=C(Nc1cccc(-c2nc3ccccc3s2)c1)c1ccc2c(c1)OCO2,3.9,-13.6,1.4,-110.1,-8.2,3.2,x,x
COc1ccc(C(=O)Nc2ccccc2C(N)=O)cc1,-1.1,-86.5,-3.4,-67.8,-48.2,-4.2,x,x
CSCC[C@H](NS(=O)(=O)c1ccc(C)cc1)C(=O)N1CCC(C(=O)N[C@H](C(=O)O)c2ccccc2)CC1,2.9,1.3,x,10.4,3.8,-7.5,x,x
Nc1nc2ccccc2cc1C(=O)NCc1ccc(Cl)cc1Cl,x,x,x,91.1*,x,x,96.9*,79.2*
Clc1ccc(SCc2csc(N3CCOCC3)n2)cc1,-1.2,-6.2,-13.6,-8.5,-18.2,-5.2,x,x
CCc1cccc(NS(=O)(=O)c2ccc3c(c2)NC(=O)C(C)S3)c1 (configuration not stated),2.4,-3.4,-9.8,48.4,-23.9,-10.3,65.7,56.6
CC(=O)NC(Cc1ccc(F)cc1)C(=O)N1CCN(C(=O)NCc2ccccc2)CC1 (configuration not stated),2.0,-3.2,0.7,3.8,18.5,-4.4,x,x
O=[N+]([O-])c1cc(CN2CCN(c3ccccc3)CC2)c(O)c2ncccc12,-1.1,9.4,-20.9,83.3*,-5.5,-5.5,74.1*,20.0
